outcome, activation and potentiation data for 30 compounds are collected here from PubChem BioAssay.

The source made the active and inactive calls.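 The calls were made as follows, unless noted: active = mean duplicate potentiation above the buffer control mean plus 5 SD of buffer wells; inactive = the rest.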

Experiment [1] can be described thus: nonspecific flux increase, KCNQ1-free cells – parental CHO cells, counter-screen for KCNQ1 potentiator project (AID 493006;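 active = duplicate-averaged activation above buffer control mean plus 5 SD of those controls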). The conditions noted are these: parental CHO-K1 cells, FluxOR thallium flux, at 10 µM; active compounds read high. In outline:
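Assay system: Untransfected host CHO-K1 cells with FluxOR thallium dye | Probe or stimulus: Potassium/thallium depolarization pulse | Schedule: Overnight 37 °C plating, 90 min RT dye, 20 min compound | Detection: Kinetic thallium-flux fluorescence | Read-out: Max-minus-min fluorescence over baseline, percent of buffer-to-R-L3 span | Benchmarks: Low control buffer, high control R-L3 activator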
On the technique in general: Counterscreens check selectivity or assay interference.

In experiment [2] the target is Potassium voltage-gated channel subfamily KQT member 1 (Homo sapiens) (UniProt P51787). The experiment is described as follows: enhancement of KCNQ1 channel thallium flux – FluxOR thallium flux, CHO cells, duplicates, confirmation (AID 493007;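 active = potentiation averaged over duplicate wells exceeding buffer-only control mean by more than 3 SD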;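 as to outcome: cells depolarized by a potassium plus thallium sulfate stimulus after compound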). The conditions noted are these: KCNQ1 cell line, FluxOR thallium flux fluorescence, at 10 µM; active compounds read high, % of reference activator effect, buffer zero. In outline:
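Material: KCNQ1-expressing CHO cell line; Incubation: FluxOR dye loading 90 min, compound exposure 20 min, room temperature; Detection: FluxOR Tl+ flux fluorescence, 10 s baseline plus 110 s recording; Read-out: percent activation between buffer and R-L3 responses; Control set: buffer-only wells as 0% and R-L3 activator as 100%; Replication: duplicate wells per compound.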

The target of experiment [3] is Potassium voltage-gated channel subfamily KQT member 2 (Rattus norvegicus) (UniProt O88943). The experiment is described as follows: KCNQ2 thallium flux enhancement – KCNQ2-CHO-K1 cells, selectivity assay for KCNQ1 potentiator project (AID 493009).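 Also: assay conditions were tuned for KCNQ1 rather than KCNQ2 modulators; signal is max minus min fluorescence divided by baseline after thallium stimulus.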 Conditions: FluxOR thallium flux fluorescence, at 10 µM; active compounds read high, scaled: buffer 0, activator control 100.
For experiment [4], the target named is Potassium voltage-gated channel subfamily KQT member 1 (Homo sapiens) (UniProt P51787). The experiment is described as follows: KCNQ1 activators by electrophysiology – IonWorks patch clamp, KCNQ1-CHO cells, orthogonal assay for KCNQ1 potentiator project, confirmation (AID 493184;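 active = current rise at least 3 SD above the untreated control mean in each of two repeat wells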). The conditions noted are these: automated patch clamp current, at 10 µM; active compounds read high. The gist of the method:
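assay system = KCNQ1-expressing CHO cells | medium = external bath solution at pH 7.4 | probe or stimulus = 2,000 ms depolarization, -90 to +40 mV | compound dosing = 10 µM final, single point | measured by = automated voltage clamp, amphotericin B perforated patch | measure = percent current increase versus pre-compound level | replication = duplicates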
Background: Patch clamp records ionic current or voltage across a cell membrane.

Chain of Potassium voltage-gated channel subfamily KQT member 1 (Homo sapiens) (P51787 whole entry, looked up): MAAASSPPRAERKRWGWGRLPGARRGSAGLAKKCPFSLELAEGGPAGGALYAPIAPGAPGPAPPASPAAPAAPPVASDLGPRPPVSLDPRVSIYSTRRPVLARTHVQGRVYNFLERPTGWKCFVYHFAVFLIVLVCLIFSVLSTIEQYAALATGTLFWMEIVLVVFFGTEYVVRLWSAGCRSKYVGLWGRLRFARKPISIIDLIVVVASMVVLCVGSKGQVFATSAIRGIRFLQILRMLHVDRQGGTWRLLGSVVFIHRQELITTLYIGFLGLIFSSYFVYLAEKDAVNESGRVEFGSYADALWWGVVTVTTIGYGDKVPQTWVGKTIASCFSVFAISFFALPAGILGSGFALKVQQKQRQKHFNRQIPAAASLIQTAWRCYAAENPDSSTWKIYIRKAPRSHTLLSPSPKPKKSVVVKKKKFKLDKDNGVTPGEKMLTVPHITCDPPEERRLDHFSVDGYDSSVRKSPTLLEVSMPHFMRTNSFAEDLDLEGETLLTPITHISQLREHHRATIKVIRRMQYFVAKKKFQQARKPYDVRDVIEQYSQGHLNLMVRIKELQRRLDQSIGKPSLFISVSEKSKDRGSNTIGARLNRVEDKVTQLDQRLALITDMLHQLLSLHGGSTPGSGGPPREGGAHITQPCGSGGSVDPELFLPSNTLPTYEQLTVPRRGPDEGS
Chain of Potassium voltage-gated channel subfamily KQT member 2 (Rattus norvegicus) (O88943 whole entry, looked up): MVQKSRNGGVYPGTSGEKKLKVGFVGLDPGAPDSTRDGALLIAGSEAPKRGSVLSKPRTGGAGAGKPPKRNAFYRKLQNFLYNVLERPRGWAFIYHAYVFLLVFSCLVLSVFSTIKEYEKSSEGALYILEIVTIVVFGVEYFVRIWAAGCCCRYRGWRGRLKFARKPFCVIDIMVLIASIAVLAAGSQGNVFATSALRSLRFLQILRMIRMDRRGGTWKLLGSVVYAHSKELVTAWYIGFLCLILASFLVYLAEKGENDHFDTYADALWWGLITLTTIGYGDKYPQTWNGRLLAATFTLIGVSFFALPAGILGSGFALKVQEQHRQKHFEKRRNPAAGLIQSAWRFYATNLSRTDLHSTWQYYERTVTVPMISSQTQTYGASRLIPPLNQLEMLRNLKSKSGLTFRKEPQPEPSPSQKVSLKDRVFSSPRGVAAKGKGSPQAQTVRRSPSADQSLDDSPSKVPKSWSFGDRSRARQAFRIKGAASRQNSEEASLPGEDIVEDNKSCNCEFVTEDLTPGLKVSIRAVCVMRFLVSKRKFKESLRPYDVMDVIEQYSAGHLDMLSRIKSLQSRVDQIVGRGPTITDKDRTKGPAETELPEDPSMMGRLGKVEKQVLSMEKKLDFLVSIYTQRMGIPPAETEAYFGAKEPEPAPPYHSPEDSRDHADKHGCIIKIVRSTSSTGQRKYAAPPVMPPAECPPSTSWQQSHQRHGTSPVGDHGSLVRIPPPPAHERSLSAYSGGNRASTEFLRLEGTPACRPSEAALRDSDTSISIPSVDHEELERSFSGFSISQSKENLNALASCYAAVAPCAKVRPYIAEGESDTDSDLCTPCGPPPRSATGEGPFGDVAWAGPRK

Take `COCCNC(=O)C1CCN(S(=O)(=O)N2CCC3(CC2)OCCO3)CC1`: the result in experiment [1], in experiment [2], in experiment [3] and in experiment [4] was inactive.

`Cc1ccc(N(C(=O)c2ccco2)C(C(=O)NC2CCCC2)c2cccnc2)cc1C` (stereo not given): the outcome in experiment [1], in experiment [2], in experiment [3] and in experiment [4] was inactive.

With `CC(=O)c1c(N2CCCC2)[nH]c(-c2ccccc2)nc1=S`, the outcome in experiment [1], in experiment [2], in experiment [3] and in experiment [4] was inactive.

Consider `O=C(NC(=S)N1CCN(c2ccc(F)cc2)CC1)c1cccs1`, for which the activation in experiment [1] was 274% (active). For the same compound, the potentiation is 84.5% (active) in experiment [2] and 338% (active) in experiment [3]. In experiment [4], the result was inactive.

Turning to `Cn1c(=S)[nH]c2scc(-c3cccs3)c2c1=O`, the activation in experiment [1] is 524% (active). In addition, the potentiation in experiment [2] is 218% (active); in experiment [3], 500% (active). Moreover, the outcome in experiment [4] was inactive.

Take `CCn1nc(C)c(NC(=O)c2cnn3c(C(F)F)cc(-c4ccccc4)nc23)c1C`: the result in experiment [1], in experiment [2], in experiment [3] and in experiment [4] was inactive.

Consider `CC(Oc1ccc(Cl)cc1Cl)C(=O)NC(=S)N1CCc2ccccc21` (stereo not given), for which the activation in experiment [1] is 151% (active). For the same compound, the potentiation in experiment [2] is 120% (active); in experiment [3], 172% (active). Besides, in experiment [4], the result was inactive.

With `O=C(c1cc(COc2ccc3ncccc3c2)on1)N1CCCC(O)C1` (stereo not given), the outcome in experiment [1], in experiment [2], in experiment [3] and in experiment [4] was inactive.

Consider `COc1ccc(-n2c(=S)[nH]c3c(oc4ccccc43)c2=O)cc1`, for which the result in experiment [1], in experiment [2], in experiment [3] and in experiment [4] was inactive.

Turning to `S=c1nc(-c2ccccc2)[nH]c2ccccc12`, in experiment [1], the activation is 316% (active). Also, the potentiation is 110% (active) in experiment [2] and 294% (active) in experiment [3]. The result in experiment [4] was inactive.

Turning to `CCCCOC(=O)Nc1ccccc1C(N)=O`, the result in experiment [1], in experiment [2], in experiment [3] and in experiment [4] was inactive.

For the compound `COc1ccc(-c2csc(N(CCCN(C)C)C(=O)c3ccccc3Cl)n2)cc1`, the result in experiment [1], in experiment [2], in experiment [3] and in experiment [4] was inactive.

With `CCOC(=O)c1sc(N2N=C(C)C(N=Nc3cccc(C)c3)C2=O)nc1C` (stereo not given), the result in experiment [1] and in experiment [4] was inactive. Moreover, the potentiation in experiment [2] was 31% (active); in experiment [3] it was 148% (active).

As for `CCOC(=O)c1ccc(Nc2nc(N3CCOCC3)nc(N3CCOCC3)n2)cc1`, the outcome in experiment [1], in experiment [2], in experiment [3] and in experiment [4] was inactive.

Take `CCN(CC)c1ccc(/C=N/Nc2nc3ccccc3[nH]2)c(O)c1`: the result in experiment [1], in experiment [2], in experiment [3] and in experiment [4] was inactive.

Regarding `Cc1nc2c(c3c1[nH]c1ccccc13)C(=O)CC(C)(C)C2`, the result in experiment [1], in experiment [2], in experiment [3] and in experiment [4] was inactive.

In the case of `C=CCN(CC=C)C(=S)NC(=O)c1ccc(C)c(Br)c1`, in experiment [1], the activation is 779% (active). The potentiation in experiment [2] is 270% (active); in experiment [3], 688% (active). The result in experiment [4] was inactive.

On to `O=C(N/N=C/c1ccccn1)c1cc(Br)ccc1O`, for which the activation in experiment [1] is 147% (active). For the same compound, the potentiation in experiment [2] was 24% (active); in experiment [3], 182% (active). The outcome in experiment [4] was inactive.

With `Oc1c(Br)cc(Br)cc1C=NCc1ccccc1`, the activation in experiment [1] is 147% (active). Also, the potentiation in experiment [2] is 21.5% (active). The result in experiment [3] and in experiment [4] was inactive.

On to `CC1CCN(C(=S)NC(=O)c2ccc(C(C)(C)C)cc2)CC1`, for which, in experiment [1], the activation is 165% (active). For the same compound, the potentiation in experiment [2] is 85.5% (active); in experiment [3], 284% (active). Besides, the result in experiment [4] was inactive.

In the case of `COc1cccc(CN(C)C(=O)c2cc(COc3ccc4ncccc4c3)on2)c1`, the result in experiment [1], in experiment [2], in experiment [3] and in experiment [4] was inactive.

In the case of `CC1=CC(=O)C(C(C)C)=CC1=NC(=O)c1ccc(C)cc1`, the outcome in experiment [1], in experiment [2], in experiment [3] and in experiment [4] was inactive.

Turning to `COc1cc(CNCc2ccccn2)ccc1OCc1ccc(Cl)cc1`, the result in experiment [1], in experiment [2], in experiment [3] and in experiment [4] was inactive.

In the case of `CCc1ccc(/C=C/C(=O)C2C(=O)c3ccccc3C2=O)cc1`, the activation in experiment [1] is 284% (active). Moreover, the potentiation is 118% (active) in experiment [2] and 297% (active) in experiment [3]. Further, the result in experiment [4] was inactive.

As for `Cc1onc(-c2ccccc2)c1C(=O)N1CCN(S(=O)(=O)c2ccc(OC(F)(F)F)cc2)CC1`, the outcome in experiment [1], in experiment [2], in experiment [3] and in experiment [4] was inactive.

Turning to `CCOc1ccc(CCNC(=O)CSc2nc3ncc(Cl)cc3[nH]2)cc1OCC`, the result in experiment [1], in experiment [2], in experiment [3] and in experiment [4] was inactive.

With `CC12CCC(C(=O)N(CSC(=S)N/N=C\c3ccccc3Cl)C1=O)C2(C)C` (stereo not given), in experiment [1], the activation is 178% (active). In addition, the potentiation is 47% (active) in experiment [2] and 152% (active) in experiment [3]. Also, in experiment [4], the result was inactive.

With `Fc1ccc(-c2csc(=S)[nH]2)cc1`, in experiment [1], the activation was 416% (active). The potentiation is 120% (active) in experiment [2] and 398% (active) in experiment [3]. The result in experiment [4] was inactive.

Regarding `Nc1nc(NCc2ccco2)nc(NC2CCCCC2)c1[N+](=O)[O-]`, the outcome in experiment [1], in experiment [2], in experiment [3] and in experiment [4] was inactive.

As to `Cc1cc(C)cc(-n2ccnc2SCC(=O)Nc2nccs2)c1`, the outcome in experiment [1], in experiment [2], in experiment [3] and in experiment [4] was inactive.
